Here are results for five compounds from ChEMBL document CHEMBL1811902, “Thermodynamic and biological evaluation of a thrombin binding aptamer modified with several unlocked nucleic acid (UNA) monomers and a 2'-C-piperazino-UNA monomer” (Bioorg Med Chem, 2011).

Data set [1] deals with Plasma. In words: Anticoagulant activity in human plasma assessed as time required for clot formation in presence of compound minus time required for clot formation in absence of compound at 0.33 mM at 37 degC. Format: functional. In short, it runs like this:
(§1)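 Pooled citrate plasma from four healthy donors. Thrombin reagent pre-incubated with aptamer at 0.33 mM for 5 min, then mixed with an equal volume of plasma. Clotting time (thrombin time, seconds) read at 37 °C on an automated coagulation analyser. Antithrombin effect taken as the extra clotting time over a water-added reference.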

For data set [2], the system named is Plasma. In words: Anticoagulant activity in human plasma assessed as time required for clot formation at 0.33 mM at 37 degC. The data set is classed as functional. In short, it runs like this: as §1
A further data set addresses Prothrombin (Homo sapiens, UniProt P00734). In words: Binding affinity to thrombin at 37 degC by isothermal titration calorimetry. In short, it runs like this: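 ITC at 37 °C. One 0.2 µL pre-injection, discarded, then 19 × 2 µL injections. Heat of dilution from aptamer-into-buffer injections subtracted.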
Data set [3] in a line: Thermodynamic stability in pH 7.0 buffer containing 100 mM Kcl, 10 mM sodium cacodylate. The data set is classed as physicochemical. In short, it runs like this: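 UV melting at 295 nm over 5–95 °C at 0.2 °C/min. Samples annealed 5 min at 80 °C, then slowly cooled. Nine strand concentrations spanning 10^-5–10^-6 M, set from absorbance above 80 °C. Heating and cooling profiles recorded. Thermodynamic parameters from non-linear fitting of melting curves with a unimolecular transition model.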

In the case of `Cc1cn([C@H]2C[C@H](OP(N)(=O)OC[C@H]3O[C@@H](n4cnc5c(=O)[nH]c(N)nc54)C[C@@H]3OP(N)(=O)OC[C@H]3O[C@@H](n4cnc5c(=O)[nH]c(N)nc54)C[C@@H]3O)[C@@H](COP(N)(=O)O[C@H]3C[C@H](n4cc(C)c(=O)[nH]c4=O)O[C@@H]3COP(N)(=O)O[C@H]3C[C@H](n4cnc5c(=O)[nH]c(N)nc54)O[C@@H]3COP(N)(=O)O[C@H]3C[C@H](n4cnc5c(=O)[nH]c(N)nc54)O[C@@H]3COP(N)(=O)O[C@H]3C[C@H](n4cc(C)c(=O)[nH]c4=O)O[C@@H]3COP(N)(=O)O[C@H]3C[C@H](n4cnc5c(=O)[nH]c(N)nc54)O[C@@H]3COP(N)(=O)OC[C@@H](COP(N)(=O)O[C@H]3C[C@H](n4cnc5c(=O)[nH]c(N)nc54)O[C@@H]3COP(N)(=O)O[C@@H]3C[C@@H](COP(N)(=O)O[C@H]4C[C@H](n5cc(C)c(=O)[nH]c5=O)O[C@@H]4COP(N)(=O)O[C@H]4C[C@H](n5c(C)cc(=O)[nH]c5=O)O[C@@H]4COP(N)(=O)O[C@H]4C[C@H](n5cnc6c(=O)[nH]c(N)nc65)O[C@@H]4COP(N)(=O)O[C@H]4C[C@H](n5cnc6c(=O)[nH]c(N)nc65)O[C@@H]4COC(=O)CCCC[C@@H]4SC[C@@H]5NC(=O)N[C@@H]54)O[C@H]3n3cnc4c(=O)[nH]c(N)nc43)O[C@H](CN3CCNCC3)n3ccc(=O)[nH]c3=O)O2)c(=O)[nH]c1=O` (stereo not given in full), the Time in the data set on Plasma [1] is listed as 12.2 s; in the data set on Plasma [2], 31.2 s. For the same compound, binding on Prothrombin was characterised by a dissociation constant (Kd) of 52.6 nM. The Tm in data set [3] came to 45.2 °C.
On to `Cc1cn([C@H]2C[C@H](OP(N)(=O)OC[C@H]3O[C@@H](n4cnc5c(=O)[nH]c(N)nc54)C[C@@H]3OP(N)(=O)OC[C@H]3O[C@@H](n4cnc5c(=O)[nH]c(N)nc54)C[C@@H]3O)[C@@H](COP(N)(=O)OC[C@@H](COP(N)(=O)O[C@H]3C[C@H](n4cnc5c(=O)[nH]c(N)nc54)O[C@@H]3COP(N)(=O)O[C@H]3C[C@H](n4cnc5c(=O)[nH]c(N)nc54)O[C@@H]3COP(N)(=O)O[C@H]3C[C@H](n4cc(C)c(=O)[nH]c4=O)O[C@@H]3COP(N)(=O)O[C@H]3C[C@H](n4cnc5c(=O)[nH]c(N)nc54)O[C@@H]3COP(N)(=O)OC[C@@H](COP(N)(=O)O[C@H]3C[C@H](n4cnc5c(=O)[nH]c(N)nc54)O[C@@H]3COP(N)(=O)O[C@@H]3C[C@@H](COP(N)(=O)O[C@H]4C[C@H](n5cc(C)c(=O)[nH]c5=O)O[C@@H]4COP(N)(=O)O[C@H]4C[C@H](n5cc(C)c(=O)[nH]c5=O)O[C@@H]4COP(N)(=O)O[C@H]4C[C@H](n5cnc6c(=O)[nH]c(N)nc65)O[C@@H]4COP(N)(=O)O[C@H]4C[C@H](n5cnc6c(=O)[nH]c(N)nc65)O[C@@H]4COC(=O)CCCC[C@@H]4SC[C@@H]5NC(=O)N[C@@H]54)O[C@H]3n3cnc4c(=O)[nH]c(N)nc43)O[C@H](CO)n3ccc(=O)[nH]c3=O)O[C@H](CO)n3ccc(=O)[nH]c3=O)O2)c(=O)[nH]c1=O` (stereo not given in full), for which the results for the Time in the data set on Plasma [1] and with Plasma [2] were 9.7 s and 28.7 s, respectively. Also, binding on Prothrombin was put at a Kd of 300 nM. Besides, the Tm in data set [3] was 48.1 °C.
The corresponding values for `Cc1cn([C@H]2C[C@H](OP(N)(=O)OC[C@@H]3C[C@@H](OP(N)(=O)OC[C@H]4O[C@@H](n5cnc6c(=O)[nH]c(N)nc65)C[C@@H]4OP(N)(=O)OC[C@H]4O[C@@H](n5cc(C)c(=O)[nH]c5=O)C[C@@H]4OP(N)(=O)OC[C@H]4O[C@@H](n5cnc6c(=O)[nH]c(N)nc65)C[C@@H]4OP(N)(=O)OC[C@H]4O[C@@H](n5cc(C)c(=O)[nH]c5=O)C[C@@H]4OP(N)(=O)OC[C@H]4O[C@@H](n5cnc6c(=O)[nH]c(N)nc65)C[C@@H]4OP(N)(=O)OC[C@H]4O[C@@H](n5cnc6c(=O)[nH]c(N)nc65)C[C@@H]4OP(N)(=O)OC[C@H]4O[C@@H](n5cc(C)c(=O)[nH]c5=O)C[C@@H]4OP(N)(=O)OC[C@H]4O[C@@H](n5cc(C)c(=O)[nH]c5=O)C[C@@H]4OP(N)(=O)OC[C@H]4O[C@@H](n5cnc6c(=O)[nH]c(N)nc65)C[C@@H]4OP(N)(=O)OC[C@H]4O[C@@H](n5cnc6c(=O)[nH]c(N)nc65)C[C@@H]4O)[C@H](n4cnc5c(=O)[nH]c(N)nc54)O3)[C@@H](COP(N)(=O)O[C@H]3C[C@H](n4cc(C)c(=O)[nH]c4=O)O[C@@H]3COP(N)(=O)O[C@H]3C[C@H](n4cnc5c(=O)[nH]c(N)nc54)O[C@@H]3COP(N)(=O)O[C@H]3C[C@H](n4cnc5c(=O)[nH]c(N)nc54)O[C@@H]3COC(=O)CCCC[C@@H]3SC[C@@H]4NC(=O)N[C@@H]43)O2)c(=O)[nH]c1=O` (stereo not given in full) [THROMBIN BINDING APTAMER] are 13.6 s, 32.6 s, 47.6 nM and 42.2 °C.
Regarding `Cc1cn([C@H]2C[C@H](OP(N)(=O)OC[C@@H]3C[C@@H](OP(N)(=O)OC[C@H]4O[C@@H](n5cnc6c(=O)[nH]c(N)nc65)C[C@@H]4OP(N)(=O)OC[C@H](COP(N)(=O)OC[C@H]4O[C@@H](n5cnc6c(=O)[nH]c(N)nc65)C[C@@H]4OP(N)(=O)OC[C@H]4O[C@@H](n5cc(C)c(=O)[nH]c5=O)C[C@@H]4OP(N)(=O)OC[C@H]4O[C@@H](n5cnc6c(=O)[nH]c(N)nc65)C[C@@H]4OP(N)(=O)OC[C@H]4O[C@@H](n5cnc6c(=O)[nH]c(N)nc65)C[C@@H]4OP(N)(=O)OC[C@H]4O[C@@H](n5cc(C)c(=O)[nH]c5=O)C[C@@H]4OP(N)(=O)OC[C@H]4O[C@@H](n5cc(C)c(=O)[nH]c5=O)C[C@@H]4OP(N)(=O)OC[C@H]4O[C@@H](n5cnc6c(=O)[nH]c(N)nc65)C[C@@H]4OP(N)(=O)OC[C@H]4O[C@@H](n5cnc6c(=O)[nH]c(N)nc65)C[C@@H]4O)O[C@H](CO)n4ccc(=O)[nH]c4=O)[C@H](n4cnc5c(=O)[nH]c(N)nc54)O3)[C@@H](COP(N)(=O)OC[C@@H](COP(N)(=O)O[C@H]3C[C@H](n4cnc5c(=O)[nH]c(N)nc54)O[C@@H]3COP(N)(=O)O[C@H]3C[C@H](n4cnc5c(=O)[nH]c(N)nc54)O[C@@H]3COC(=O)CCCC[C@@H]3SC[C@@H]4NC(=O)N[C@@H]43)O[C@H](CO)n3ccc(=O)[nH]c3=O)O2)c(=O)[nH]c1=O` (stereo not given in full), the Time in the data set with Plasma [1] is 12.2 s; in the data set on Plasma [2], 31.2 s. Also, on Prothrombin, binding was characterised by a dissociation constant (Kd) of 1300 nM. For the same compound, in data set [3], the Tm amounted to 50.1 °C.
For the compound `Cc1cn([C@H]2C[C@H](OP(N)(=O)OC[C@H]3O[C@@H](n4cnc5c(=O)[nH]c(N)nc54)C[C@@H]3OP(N)(=O)OC[C@H]3O[C@@H](n4cnc5c(=O)[nH]c(N)nc54)C[C@@H]3O)[C@@H](COP(N)(=O)OC[C@@H](COP(N)(=O)O[C@H]3C[C@H](n4cnc5c(=O)[nH]c(N)nc54)O[C@@H]3COP(N)(=O)O[C@H]3C[C@H](n4cnc5c(=O)[nH]c(N)nc54)O[C@@H]3COP(N)(=O)O[C@H]3C[C@H](n4cc(C)c(=O)[nH]c4=O)O[C@@H]3COP(N)(=O)O[C@H]3C[C@H](n4cnc5c(=O)[nH]c(N)nc54)O[C@@H]3COP(N)(=O)O[C@H]3C[C@H](n4c(C)cc(=O)[nH]c4=O)O[C@@H]3COP(N)(=O)O[C@H]3C[C@H](n4cnc5c(=O)[nH]c(N)nc54)O[C@@H]3COP(N)(=O)O[C@@H]3C[C@@H](COP(N)(=O)O[C@H]4C[C@H](n5cc(C)c(=O)[nH]c5=O)O[C@@H]4COP(N)(=O)O[C@H]4C[C@H](n5cc(C)c(=O)[nH]c5=O)O[C@@H]4COP(N)(=O)O[C@H]4C[C@H](n5cnc6c(=O)[nH]c(N)nc65)O[C@@H]4COP(N)(=O)O[C@H]4C[C@H](n5cnc6c(=O)[nH]c(N)nc65)O[C@@H]4COC(=O)CCCC[C@@H]4SC[C@@H]5NC(=O)N[C@@H]54)O[C@H]3n3cnc4c(=O)[nH]c(N)nc43)O[C@H](CN3CCNCC3)n3ccc(=O)[nH]c3=O)O2)c(=O)[nH]c1=O` (stereo not given in full), the Time turned out to be 3.5 s in the data set with Plasma [1] and 22.5 s in the data set on Plasma [2]. The Kd – broadly, the constant that tells how readily two partners part at equilibrium – on Prothrombin was 1000 nM. In addition, the Tm in data set [3] turned out to be 44.8 °C.
